Columns and labels:
Assay type in all cases: cell-based
[1] = molecular target: T1, Adenosine receptor A2b (Homo sapiens, UniProt P29275); test: Displacement of [3]DPCPX from human adenosine A2B receptor expressed in HEK293 cells
T1 sequence (P29275 whole entry): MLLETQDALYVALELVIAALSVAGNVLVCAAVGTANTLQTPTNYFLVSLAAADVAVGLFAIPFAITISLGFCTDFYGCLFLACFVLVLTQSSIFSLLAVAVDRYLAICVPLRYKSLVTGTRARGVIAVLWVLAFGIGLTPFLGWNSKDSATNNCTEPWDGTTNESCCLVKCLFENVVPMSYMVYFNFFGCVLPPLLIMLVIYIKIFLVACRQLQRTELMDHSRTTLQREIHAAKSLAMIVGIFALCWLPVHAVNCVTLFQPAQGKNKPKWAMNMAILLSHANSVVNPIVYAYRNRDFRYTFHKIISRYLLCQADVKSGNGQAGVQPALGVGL
Procedure, shortened: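 Membranes (18 µg) incubated 30 min at 25 °C with 35 nM [3H]DPCPX in 50 mM Tris-HCl, 1 mM EDTA, 10 mM MgCl2, 0.1 mM benzamidine, 2 U/mL adenosine deaminase, pH 6.5, plus six concentrations (0.1 nM–1 µM). Nonspecific binding defined with 400 µM NECA. GF/B filtration, six washes with Tris pH 6.5. Ki via Cheng–Prusoff.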

[2] = molecular target: T2, Adenosine receptor A2a (Homo sapiens, UniProt P29274); test: Displacement of [3]ZM241385 from human adenosine A2A receptor expressed in HeLa cells
Procedure, shortened: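 10 µg membranes, 3 nM [3H]ZM241385, 30 min at 25 °C in 50 mM Tris-HCl, 1 mM EDTA, 10 mM MgCl2, 2 U/mL adenosine deaminase, pH 7.4. Six test concentrations (0.1 nM–1 µM). Nonspecific binding from 50 µM NECA. GF/C filtration, four ice-cold washes, scintillation counting. Ki via Cheng–Prusoff.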

[3] = molecular target: T3, Adenosine receptor A3 (Homo sapiens, UniProt P0DMS8); test: Displacement of [3]NECA from human adenosine A3 receptor expressed in HeLa cells
T3 sequence (P0DMS8 whole entry): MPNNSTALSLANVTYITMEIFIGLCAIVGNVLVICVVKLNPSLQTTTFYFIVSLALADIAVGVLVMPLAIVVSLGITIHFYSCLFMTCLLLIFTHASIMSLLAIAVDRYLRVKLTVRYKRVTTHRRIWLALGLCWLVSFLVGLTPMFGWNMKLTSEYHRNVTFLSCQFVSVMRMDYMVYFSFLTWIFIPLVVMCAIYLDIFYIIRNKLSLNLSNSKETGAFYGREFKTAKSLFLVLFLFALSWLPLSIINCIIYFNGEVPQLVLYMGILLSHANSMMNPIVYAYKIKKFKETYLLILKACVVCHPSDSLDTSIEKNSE
Procedure, shortened: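 90 µg membranes, 30 nM [3H]NECA, 180 min at 25 °C in 50 mM Tris-HCl, 1 mM EDTA, 5 mM MgCl2, 2 U/mL adenosine deaminase, pH 7.4. Test compound at six concentrations (0.1 nM–1 µM). Nonspecific binding with 100 µM (R)-PIA. GF/B filtration, six washes, scintillation counting. Ki = IC50/(1 + C/KD).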

[4] = molecular target: T4, Adenosine receptor A1 (Homo sapiens, UniProt P30542); test: Displacement of [3]DPCPX from human adenosine A1 receptor expressed in CHO cells
T4 sequence (P30542 whole entry): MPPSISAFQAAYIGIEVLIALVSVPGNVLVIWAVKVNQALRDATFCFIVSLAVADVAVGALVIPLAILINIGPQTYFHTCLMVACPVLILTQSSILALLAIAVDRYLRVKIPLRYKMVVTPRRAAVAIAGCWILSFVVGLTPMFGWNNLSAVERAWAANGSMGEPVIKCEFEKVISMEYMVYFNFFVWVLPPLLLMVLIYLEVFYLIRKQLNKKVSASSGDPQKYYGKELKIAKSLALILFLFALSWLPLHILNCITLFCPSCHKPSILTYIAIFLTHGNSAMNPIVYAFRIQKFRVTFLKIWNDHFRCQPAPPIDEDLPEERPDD
Procedure, shortened: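 Membranes (15 µg) incubated 60 min at 25 °C with 2 nM [3H]DPCPX in 20 mM Hepes, 100 mM NaCl, 10 mM MgCl2, 2 U/mL adenosine deaminase, pH 7.4, plus 6 test concentrations (0.1 nM–1 µM). Nonspecific binding defined with 10 µM (R)-PIA. Filtration on GF/C, 4 ice-cold washes, scintillation counting. Ki from IC50 via Cheng–Prusoff.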

[5] = molecular target: T5, Adenosine receptor A3 (Homo sapiens) (UniProt P0DMS8); test: Displacement of [3]NECA from human adenosine A3 receptor expressed in HeLa cells at 1 uM
T5 sequence (whole entry): T3 sequence (P0DMS8 whole entry)
Procedure, shortened: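 At 1 µM test compound, 90 µg membranes were incubated with 30 nM [3H]NECA for 180 min at 25 °C in Tris/EDTA/5 mM MgCl2/adenosine deaminase buffer, pH 7.4. Nonspecific binding with 100 µM (R)-PIA. Result given as % displacement of specific binding.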

[6] = molecular target: T6, Adenosine receptor A2b (Homo sapiens) (UniProt P29275); test: Displacement of [3]DPCPX from human adenosine A2B receptor expressed in HEK293 cells at 1 uM
T6 sequence (whole entry): T1 sequence (P29275 whole entry)
Procedure, shortened: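 At 1 µM test compound: 18 µg membranes, 35 nM [3H]DPCPX, 30 min at 25 °C, Tris/EDTA/MgCl2/benzamidine/adenosine deaminase buffer pH 6.5. Nonspecific binding from 400 µM NECA. Value expressed as % displacement of specific binding, calculated from total, nonspecific and competed dpm.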

[7] = molecular target: T2, Adenosine receptor A2a; test: Displacement of [3]ZM241385 from human adenosine A2A receptor expressed in HeLa cells at 1 uM
Procedure, shortened: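 At 1 µM test compound: 10 µg membranes, 3 nM [3H]ZM241385, 30 min at 25 °C in Tris/EDTA/MgCl2/adenosine deaminase buffer, pH 7.4. Nonspecific binding from 50 µM NECA. Output is % displacement of specific binding, based on total and nonspecific dpm.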

[8] = molecular target: T7, Adenosine receptor A1 (Homo sapiens) (UniProt P30542); test: Displacement of [3]DPCPX from human adenosine A1 receptor expressed in CHO cells at 1 uM
T7 sequence (whole entry): T4 sequence (P30542 whole entry)
Procedure, shortened: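 Single-point competition at 1 µM test compound: 15 µg membranes, 2 nM [3H]DPCPX, 60 min at 25 °C, Hepes/NaCl/MgCl2/adenosine deaminase buffer pH 7.4. 10 µM (R)-PIA for nonspecific binding. % displacement = (total binding − dpm)×100/(total − nonspecific).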

T2 sequence (P29274 whole entry): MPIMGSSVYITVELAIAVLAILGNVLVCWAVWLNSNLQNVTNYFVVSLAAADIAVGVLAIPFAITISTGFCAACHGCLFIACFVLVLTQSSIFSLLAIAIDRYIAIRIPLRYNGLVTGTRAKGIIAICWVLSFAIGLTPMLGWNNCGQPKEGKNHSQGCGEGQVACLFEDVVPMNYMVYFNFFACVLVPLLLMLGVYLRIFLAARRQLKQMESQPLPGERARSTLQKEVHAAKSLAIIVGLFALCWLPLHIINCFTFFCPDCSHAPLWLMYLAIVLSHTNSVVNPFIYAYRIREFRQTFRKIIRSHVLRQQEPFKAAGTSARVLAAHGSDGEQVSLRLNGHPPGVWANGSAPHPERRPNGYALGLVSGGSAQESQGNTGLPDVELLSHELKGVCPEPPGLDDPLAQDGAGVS

Compound | Ki [1] | Ki [2] | Ki [3] | Ki [4] | inhibition [5] | inhibition [6] | inhibition [7] | inhibition [8]
CC(=O)Nc1nc2ccccc2n2nc(-c3ccco3)nc12 | 251 nM | 200 nM | 251 nM | 112 nM | – | – | – | –
O=C(Nc1nc2ccccc2n2nc(-c3ccco3)nc12)c1ccco1 | 2510 nM | 398 nM | 251 nM | 200 nM | – | – | – | –
COCCCNc1nc2ccccc2n2nc(-c3ccco3)nc12 | 427 nM | 372 nM | – | 74.1 nM | 82% | – | – | –
O=C(Nc1nc2ccccc2n2nc(-c3ccco3)nc12)c1cccs1 | – | – | – | 50.1 nM | 52% | 21% | 10% | –
OCCN1CCN(c2nc3ccccc3n3nc(-c4ccco4)nc23)CC1 | – | – | – | – | 24% | 3% | 12% | 24.5%
c1ccc(Nc2nc3ccccc3n3nc(-c4ccco4)nc23)cc1 | – | 64.6 nM | – | 45.7 nM | 71.7% | 49% | – | –
O=C(CCc1ccccc1)Nc1nc2ccccc2n2nc(-c3ccco3)nc12 | 501 nM | 63.1 nM | 126 nM | 12.6 nM | – | – | – | –
c1coc(-c2nc3c(N4CCNCC4)nc4ccccc4n3n2)c1 | – | – | – | – | 26.7% | 4% | 7% | 12.3%
c1ccc(CCNc2nc3ccccc3n3nc(-c4ccco4)nc23)cc1 | – | 51.3 nM | 372 nM | 93.3 nM | – | 46% | – | –
CCOc1nc2ccccc2n2nc(-c3ccco3)nc12 | – | – | – | 3720 nM | 69% | 34% | 38% | –
c1coc(-c2nc3c(OCc4ccoc4)nc4ccccc4n3n2)c1 | 145 nM | 575 nM | 676 nM | 537 nM | – | – | – | –
CC(O)CNc1nc2ccccc2n2nc(-c3ccco3)nc12 (centres undefined) | 67.6 nM | 47.9 nM | 22.9 nM | 3.98 nM | – | – | – | –
c1coc(COc2nc3ccccc3n3nc(-c4ccco4)nc23)c1 | – | – | 66.1 nM | – | – | 3% | 8% | 55.1%
OCCNc1nc2ccccc2n2nc(-c3ccco3)nc12 | 123 nM | 63.1 nM | 30.2 nM | 3.16 nM | – | – | – | –
c1coc(CNc2nc3ccccc3n3nc(-c4ccco4)nc23)c1 | 1740 nM | 490 nM | – | 33.1 nM | 57.3% | – | – | –
O=C(Cc1ccccc1)Nc1nc2ccccc2n2nc(-c3ccco3)nc12 | 251 nM | 158 nM | 100 nM | 63.1 nM | – | – | – | –
COCCNc1nc2ccccc2n2nc(-c3ccco3)nc12 | – | 3090 nM | 437 nM | 302 nM | – | 32% | – | –
COc1nc2ccccc2n2nc(-c3ccco3)nc12 | – | 398 nM | – | 331 nM | 57.4% | 28% | – | –
c1ccc(CNc2nc3ccccc3n3nc(-c4ccco4)nc23)cc1 | – | 302 nM | – | 102 nM | 32.6% | 24% | – | –
CCN(CC)c1nc2ccccc2n2nc(-c3ccco3)nc12 | 2400 nM | 398 nM | – | 135 nM | 10.4% | – | – | –
c1ccc(COc2nc3ccccc3n3nc(-c4ccco4)nc23)cc1 | – | – | 1550 nM | – | – | 3% | 38% | 13.8%
COC(CNc1nc2ccccc2n2nc(-c3ccco3)nc12)OC | – | – | – | 575 nM | 55.3% | 22% | 20% | –
Nc1nc2ccccc2n2nc(-c3ccco3)nc12 | 13.2 nM | 11.2 nM | 331 nM | 5.62 nM | – | – | – | –
OCCN(CCO)c1nc2ccccc2n2nc(-c3ccco3)nc12 | – | 110 nM | – | 58.9 nM | 51.7% | 46% | – | –
CN(C)c1nc2ccccc2n2nc(-c3ccco3)nc12 | – | 309 nM | – | – | 50.7% | 17% | – | 31.1%
NCC(O)CNc1nc2ccccc2n2nc(-c3ccco3)nc12 (centres undefined) | – | – | – | 141 nM | 43% | 34% | 57% | –

Source: ChEMBL document CHEMBL1143971, “Synthesis, adenosine receptor binding and 3D-QSAR of 4-substituted 2-(2'-furyl)-1,2,4-triazolo[1,5-a]quinoxalines” (Bioorg Med Chem, 2008)
